Measured values published in ChEMBL document CHEMBL3272172, “Inhibition of the activity of the luteinizing hormone-releasing hormone (LH-RH) by analogues with variations at positions 2, 3, and 6 and the carboxyl terminus” (J Med Chem, 1977).
Square brackets hold non-standard residues; d marks the D form. Peptide text beside a SMILES is read from it. pGlu = O=C1CC[C@@H](C(=O)O)N1

Key:
[1] = biological target: T1, Gonadotropin-releasing hormone receptor (Rattus norvegicus) (UniProt P30969); assay: Antagonist activity at LH-RH receptor in Sprague-Dawley rat pituitary gland assessed as change in LH-RH-induced luteinizing hormone release at 10 ug/ml preincubated for 2 hrs followed by LH-RH addition at 5th and 6th hr 5 mins post drug addition and measured every hour for 4 hrs by RIA
T1 sequence (whole entry): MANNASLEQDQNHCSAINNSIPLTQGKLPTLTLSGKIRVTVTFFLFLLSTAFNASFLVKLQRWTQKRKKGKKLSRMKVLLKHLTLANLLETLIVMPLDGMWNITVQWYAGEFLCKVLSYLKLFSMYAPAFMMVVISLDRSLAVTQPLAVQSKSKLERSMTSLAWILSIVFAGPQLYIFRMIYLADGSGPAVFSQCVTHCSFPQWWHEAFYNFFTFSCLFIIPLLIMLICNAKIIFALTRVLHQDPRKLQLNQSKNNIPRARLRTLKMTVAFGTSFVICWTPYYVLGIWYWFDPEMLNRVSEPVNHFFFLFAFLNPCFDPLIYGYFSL
Procedure, shortened: (§1)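 Two pituitaries from 20-day-old female rats were incubated in 1 mL lactated Ringer's at 37 °C with shaking for 6 h, with medium replaced hourly. Analogue was added in hours 3–6. LH-RH at 0.3 ng/mL was added in hours 5–6, 5 min after the analogue. LH and FSH were measured by RIA against the LER-1240-2 or FSH standard and reported as Δ ng/mL ± SEM with p values.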

[2] = biological target: T1, Gonadotropin-releasing hormone receptor (Rattus norvegicus); assay: Antagonist activity at LH-RH receptor in Sprague-Dawley rat pituitary gland assessed as change in LH-RH-induced luteinizing hormone release at 100 ug/ml preincubated for 2 hrs followed by LH-RH addition at 5th and 6th hr 5 mins post drug addition and measured every hour for 4 hrs by RIA; procedure, shortened: as §1
[3] = biological target: T1, Gonadotropin-releasing hormone receptor (Rattus norvegicus); assay: Agonist activity at LH-RH receptor in Sprague-Dawley rat pituitary gland assessed as change in luteinizing hormone release at 100 ug/ml incubated for 4 hrs measured every hour for 4 hrs by RIA
Procedure, shortened: (§2)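 Two pituitaries from 20-day-old female rats per beaker, in 1 mL lactated Ringer's at 37 °C with shaking, 6 h total. Medium was replaced hourly. After two preincubation hours the analogue was present alone in hours 3–6 (peptide in µg/mL of medium). LH and FSH were measured by RIA as ng of LH-LER-1240-2 or FSH standard, given as Δ ± SEM with p values.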

[4] = biological target: T1, Gonadotropin-releasing hormone receptor (Rattus norvegicus); assay: Antagonist activity at LH-RH receptor in Sprague-Dawley rat pituitary gland assessed as change in LH-RH-induced follicle-stimulating hormone release at 10 ug/ml preincubated for 2 hrs followed by LH-RH addition at 5th and 6th hr 5 mins post drug addition and measured every hour for 4 hrs by RIA; procedure, shortened: as §1
[5] = biological target: T1, Gonadotropin-releasing hormone receptor (Rattus norvegicus); assay: Antagonist activity at LH-RH receptor in Sprague-Dawley rat pituitary gland assessed as change in LH-RH-induced follicle-stimulating hormone release at 100 ug/ml preincubated for 2 hrs followed by LH-RH addition at 5th and 6th hr 5 mins post drug addition and measured every hour for 4 hrs by RIA; procedure, shortened: as §1
[6] = biological target: T1, Gonadotropin-releasing hormone receptor (Rattus norvegicus); assay: Agonist activity at LH-RH receptor in Sprague-Dawley rat pituitary gland assessed as change in follicle-stimulating hormone release at 100 ug/ml incubated for 4 hrs measured every hour for 4 hrs by RIA; procedure, shortened: as §2
[7] = biological target: T1, Gonadotropin-releasing hormone receptor (Rattus norvegicus); assay: Antagonist activity at LH-RH receptor in Sprague-Dawley rat pituitary gland assessed as change in LH-RH-induced luteinizing hormone release at 1 ug/ml preincubated for 2 hrs followed by LH-RH addition at 5th and 6th hr 5 mins post drug addition and measured every hour for 4 hrs by RIA; procedure, shortened: as §1
[8] = biological target: T1, Gonadotropin-releasing hormone receptor (Rattus norvegicus); assay: Antagonist activity at LH-RH receptor in Sprague-Dawley rat pituitary gland assessed as change in LH-RH-induced follicle-stimulating hormone release at 1 ug/ml preincubated for 2 hrs followed by LH-RH addition at 5th and 6th hr 5 mins post drug addition and measured every hour for 4 hrs by RIA; procedure, shortened: as §1

SMILES | Activity [1] | Activity [2] | Activity [3] | Activity [4] | Activity [5] | Activity [6] | Activity [7] | Activity [8]
CC(C)C[C@H](NC(=O)CNC(=O)[C@H](Cc1ccc(O)cc1)NC(=O)[C@H](CO)NC(=O)[C@H](CC(C)C)NC(=O)[C@@H](NC(=O)[C@@H]1CCC(=O)N1)[C@@H](C)O)C(=O)N[C@@H](CCCNC(=N)N)C(=O)N1CCC[C@H]1C(=O)NCC(N)=O ([pGlu]TLSYGLRPG-NH2) | 180 ng/mL | 180 ng/mL | 14 ng/mL | 3080 ng/mL | 3230 ng/mL | 699 ng/mL | – | –
CC(C)C[C@H](NC(=O)CNC(=O)[C@H](Cc1ccc(O)cc1)NC(=O)[C@H](CO)NC(=O)[C@H](CC(N)=O)NC(=O)[C@H](CC(C)C)NC(=O)[C@@H]1CCC(=O)N1)C(=O)N[C@@H](CCCNC(=N)N)C(=O)N1CCC[C@H]1C(=O)NCC(N)=O ([pGlu]LNSYGLRPG-NH2) | – | 185 ng/mL | 18 ng/mL | – | 2300 ng/mL | -1270 ng/mL | – | –
CCNC(=O)[C@@H]1CCCN1C(=O)[C@H](CCCNC(=N)N)NC(=O)[C@H](CC(C)C)NC(=O)[C@@H](C)NC(=O)[C@H](Cc1ccc(O)cc1)NC(=O)[C@H](CO)NC(=O)[C@H](C)NC(=O)[C@@H](NC(=O)[C@@H]1CCC(=O)N1)[C@@H](C)CC | – | 49 ng/mL | 42 ng/mL | – | 1910 ng/mL | 1020 ng/mL | – | –
CC(C)C[C@H](NC(=O)[C@@H]1CCC(=O)N1)C(=O)N[C@@H](C)C(=O)N[C@@H](CO)C(=O)N[C@@H](Cc1ccc(O)cc1)C(=O)N[C@H](C)C(=O)N[C@@H](CC(C)C)C(=O)N[C@@H](CCCNC(=N)N)C(=O)N1CCC[C@H]1C(=O)NCC(N)=O | 149 ng/mL | 115 ng/mL | 13 ng/mL | 8150 ng/mL | 5850 ng/mL | -351 ng/mL | 230 ng/mL | 7020 ng/mL
CC(C)C[C@H](NC(=O)CNC(=O)[C@H](Cc1ccc(O)cc1)NC(=O)[C@H](CO)NC(=O)[C@H](CO)NC(=O)[C@H](CC(C)C)NC(=O)[C@@H]1CCC(=O)N1)C(=O)N[C@@H](CCCNC(=N)N)C(=O)N1CCC[C@H]1C(=O)NCC(N)=O ([pGlu]LSSYGLRPG-NH2) | 88 ng/mL | 90 ng/mL | -7 ng/mL | 6540 ng/mL | – | -367 ng/mL | – | –
CCNC(=O)[C@@H]1CCCN1C(=O)[C@H](CCCNC(=N)N)NC(=O)[C@H](CC(C)C)NC(=O)[C@@H](C)NC(=O)[C@H](Cc1ccc(O)cc1)NC(=O)[C@H](CO)NC(=O)[C@H](C)NC(=O)[C@H](CC)NC(=O)[C@@H]1CCC(=O)N1 | 56 ng/mL | 62 ng/mL | -3 ng/mL | 2970 ng/mL | 1780 ng/mL | 184 ng/mL | 157 ng/mL | 2610 ng/mL
